tolC growth inh – growth inhibitors of E. coli BW25113 tolC mutant; OD615; growth inhibition, % at 10 µM (by protocol); hit rate 2.2% among 65,000; AID 573;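 active means growth inhibition at or above a cutoff equal to the mean over every tested compound plus 3 SD, cut at about 60% in these data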;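 further: growth measured after 20 h incubation at 37 °C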
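Test system: tolC-deleted E. coli BW25113 | Medium: LB with kanamycin 50 µg/mL | Compound dosing: Single concentration, 10 µM final per compound | Schedule: 37 °C, 20 h exposure | Measured by: OD at 615 nm | Evaluation: Percent growth inhibition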
Pyk2 oligo antag – blocks oligomerization of human Pyk2 in cells; hit rate 0.83% among 99,000; Q293 cells, Pyk2 FERM NanoBiT luminescence; hits give low values; Q14289; AID 1347419; z-score (the deposit names both 25 µM and 10 µM);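 active means Z-score of -3 or lower, scaled per plate to the spread of control and sample wells; inactive means z-score above -3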;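 further: negative z-score means lost luminescence so less FERM oligomerization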
PostGolgi yeast – growth inhibition of a yeast mutant, post-Golgi transport screen | post-Golgi transport phenotypic cell assay | inhibition, % at 10 µM | hit rate 0.9% among 98,000 | AID 739;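 further: yeast cells grown in 1536-well plates; yeast grown about 18 h at 30C before absorbance read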
E coli WT exp – blocks growth of wild type E. coli BW25113. growth inhibition, % at 100 µM. hit rate 0.15% among 98,000. OD600 absorbance;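 active means growth inhibition above about 50% at one test dose, limit read from the data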;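 further: growth measured after 20 h incubation at 37 °C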
Cav32 inh – human Cav3.2 channel inhibition, primary screen; O95180; Cav3.2-expressing cells, Fluo-4 calcium fluorescence FDSS; hits give low values; B-score at 10 µM; hit rate 4% among 100,000; AID 449739;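 active means single-dose well whose peak fluorescence ratio is a statistical outlier from its plate by either plate-standardised score or position-corrected B-score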
PostGolgi ctrl – inhibits growth of the yeast control strain. inhibition, % at 10 µM. hit rate 5% among 98,000. AID 738. efflux-deficient yeast background strain, growth absorbance A615, 16 h
* marks the source's active call; other numbers are inactive results; . = not tested or not shown. Shown are actives, neighbours in structure and some others; about 8.7% of the full set was active somewhere. Unless noted, no stated cut-off is given here; in the data, active means inhibition above about 30%; inactive means the rest.

SMILES | tolC growth inh | Pyk2 oligo antag | PostGolgi yeast | E coli WT exp | Cav32 inh | PostGolgi ctrl
O=C1CC(c2ccccc2)CC(O)=C1C=NC1CCCCC1 (stereo not drawn) | . | -0.66 | 1 | -1 | . | 28
O=C(NCCc1ccccn1)C1CC(=O)N(Cc2ccccc2Cl)C1 (stereo not drawn) | -5 | 0.24 | -2 | 8 | 0.026 | 1
COc1cc(S(=O)(=O)N2CCN(c3ccccc3F)CC2)ccc1Cl | 52 | -3* | 1 | -3 | -1.6 | 48*
COc1ccc(CCNC(=O)C(=O)N2CCCCC2)cc1OC | . | -0.26 | . | . | -0.0052 | .
COc1ccc(NC(=O)C2CCN(Cc3cnn(-c4ccccc4)c3-n3cccc3)CC2)cc1OC | 2 | -0.95 | 12 | 2 | -1.5 | 1
Cc1ccc(-c2nnc(SCC#CCOC(=O)c3cccs3)o2)cc1 | . | 1.6 | -11 | -9 | -0.65 | 36*
CCC(COC(=O)Nc1cccc(C)c1)NC(=O)OCC(C)C (stereo not drawn) | 29 | 0.83 | 0 | 5 | -4.7* | 5
O=C(c1cc2ccccc2o1)c1cccs1 | 22 | -0.01 | -2 | 2 | -2.2 | 31*
Cc1cc(C)n(-c2nc(NCC(C)O)c3c4c(sc3n2)COC(C)(C)C4)n1 (stereo not drawn) | . | -0.24 | 6 | 6 | 0.69 | 1
Cc1cccc(/C=N\NC(=O)c2sccc2-n2cccc2)c1 | . | -0.01 | -3 | 5 | -4.1* | 4
COc1ccc(C2=Nn3c(nnc3-c3ccc(OC)cc3)SC2)cc1 | 27 | -2 | 29 | -1 | -7.2* | 42*
Cc1ccc(-c2cc(-c3ccccc3Cl)[nH]n2)c(O)c1 | 17 | -0.42 | -15 | 13 | 0.03 | 38*
CCN(CC)S(=O)(=O)c1cccc(-c2nnc(SCCOc3ccccc3C)o2)c1 | 7 | -0.58 | -27 | -24 | -4.7* | 2
O=C(CSc1nc2ccccc2s1)N1c2ccccc2Sc2ccc(Cl)cc21 | . | 0.27 | -11 | -15 | . | 1
Cc1ccc(C)n1-c1ccc(N2CCOCC2)c(Br)c1 | . | -0.52 | 3 | -5 | -3.4 | 4
CCOc1cc(/C=C2\SC(=S)N(Nc3ccccc3)C2=O)ccc1O | . | -3.6* | 9 | -12 | . | 61*
O=C(N/N=C(\c1ccccc1)c1cccnc1)C(O)(c1ccccc1)c1ccccc1 | . | -3.9* | 0 | -11 | -1.2 | 9
CCN(CC(=O)Nc1cc(C)nn1-c1nc(C)cc(C)n1)Cc1ccccc1 | . | -0.17 | -11 | 1 | . | 11
COc1ccc2c(c1OC)C(=O)N1N=C(c3ccc(Cl)cc3)CC21 (stereo not drawn) | . | -0.45 | . | . | . | .
Cc1cc(C(=O)Nc2c(C)n(C)n(-c3ccccc3)c2=O)c2ccccc2n1 | . | 0.01 | -17 | -2 | -0.25 | 1
Nc1c(-c2ccccc2)cnn1-c1ccc(C(=O)O)cc1 | . | 0.01 | -2 | -12 | 0.63 | 9
COc1ccc2[nH]c3c(=O)n(CCCCC(=O)N4CCC(C(N)=O)CC4)c(=S)[nH]c3c2c1 | 100* | -0.74 | -3 | 5 | 0.025 | 8
COC(=O)CN1C2(C#N)CCCCC2CC2CCCCC21C#N (stereo not drawn) | 5 | 0.26 | 5 | 4 | 0.84 | -1
Cn1c(=O)n(CCc2ccccc2)c(=O)c2c1ncn2Cc1ccccc1 | 18 | -0.92 | -5 | 1 | 0.055 | 38*
COc1ccc([C@H]2[C@H](C(=O)OC(C)(C)C)N3N=Cc4ccccc4C3C23C(=O)c2ccccc2C3=O)c(OC)c1 (stereo partly drawn) | . | -0.85 | . | . | . | .
SMILES | tolC growth inh | Pyk2 oligo antag | PostGolgi yeast | E coli WT exp | Cav32 inh | PostGolgi ctrl
CC(C)(NCc1ccccc1Cl)C(=O)O | -25 | . | . | . | . | .
C=CCOC(=O)C1=C[C@H](C2CC2)[C@@H](CCCO)[C@H](OCC)O1 | . | . | . | . | -1.2 | .
Cc1ccc(C)c(N2CCN(C(=O)c3cc4sccc4n3C)CC2)c1 | 76* | -0.17 | -2 | -6 | -1.2 | 36*
CN(C1CCCCC1)S(=O)(=O)c1ccc(NC(=S)NC(=O)c2cccs2)cc1 | . | -1.3 | -4 | -10 | -5.7* | 14
O=S(=O)(N/N=C1\CC(c2ccccc2)Oc2ccccc21)c1ccccc1 (stereo not drawn) | . | 0.09 | 3 | 1 | -7.7* | 20
Cc1cc(O)c(/C=N/Nc2cccc(Cl)c2)c(=O)o1 | . | -0.13 | 15 | 16 | -0.13 | 7
